Assay results pooled from the literature.
Each line is one published result; the experiments were not run side by side.
Target: Atypical kinase COQ8B, mitochondrial (COQ8B, Homo sapiens, UniProt Q96D53)
Sequence (Q96D53 1-544, as in one of the studies): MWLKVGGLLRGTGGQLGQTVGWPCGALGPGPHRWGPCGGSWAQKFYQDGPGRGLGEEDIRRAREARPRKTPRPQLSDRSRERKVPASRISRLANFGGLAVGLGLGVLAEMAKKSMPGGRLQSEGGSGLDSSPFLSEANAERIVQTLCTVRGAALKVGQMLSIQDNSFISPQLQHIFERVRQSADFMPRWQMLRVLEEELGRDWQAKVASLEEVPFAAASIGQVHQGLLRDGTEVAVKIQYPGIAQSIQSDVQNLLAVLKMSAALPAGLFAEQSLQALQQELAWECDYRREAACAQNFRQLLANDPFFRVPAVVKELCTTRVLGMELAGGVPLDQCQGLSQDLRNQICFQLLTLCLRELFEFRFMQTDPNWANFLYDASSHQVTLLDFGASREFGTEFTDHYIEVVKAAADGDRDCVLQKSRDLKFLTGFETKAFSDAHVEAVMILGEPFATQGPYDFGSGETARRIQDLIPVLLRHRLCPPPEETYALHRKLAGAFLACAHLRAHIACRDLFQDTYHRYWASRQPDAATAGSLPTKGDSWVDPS

| Compound | assay | setting | remaining binding [%] |
| --- | --- | --- | --- |
| O=C(NCCCN1CCOCC1)c1ccc(Nc2nccc(-c3cc4ccccc4s3)n2)cc1 | binding, competition with immobilised ligand | 1 µM | 62 |
| COCCOc1nc(-c2ccc(Cl)nc2)nc2c1CN(C(=O)c1ncn3ccccc13)CC2 | cell-free assay, competition with immobilised ligand | 0.1 µM | 100 |
| O=C(c1ccc(Nc2ncc(Cl)c(-c3ccc(Cl)s3)n2)cc1)N1CCC(N2CCCC2)CC1 | binding, competition with immobilised ligand | 1 µM | 21 |
| CN(C(=O)c1ccccc1)c1cc(N(C)c2ccc3c(c2)CCc2ccc(C(=O)NCCN4CCOCC4)cc2C3=O)ccc1F | cell-free assay, competition with immobilised ligand | 1 µM | 100 |
| CN(C)c1nccc(-c2cnc3ncccn23)n1 | binding | 1 µM | 75 |
| COc1cnc(Nc2cccc(S(N)(=O)=O)c2)nc1N1CCN(c2ccccc2)C(=O)C1 | binding, competition with immobilised ligand | 1 µM | 100 |
| O=C(Nc1c[nH]nc1C(=O)NC1CCNCC1)c1cc(F)cc(F)c1 | binding, competition with immobilised ligand | 1 µM | 100 |
| O=C(NCCCC1CCCCC1)c1ccc(CNC(=O)c2cnn(-c3ccccc3)c2C(F)(F)F)cc1 | cell-free assay, competition with immobilised ligand | 0.1 µM | 100 |
| Cc1cnn2ncc(-c3ccnc(N(C)C)n3)c2c1 | binding | 1 µM | 81 |
| FC(F)(F)Oc1cccc(-c2cnc3ccc(-c4ccncc4)nn23)c1 | cell-free assay, competition with immobilised ligand | 5 µM | 85 |
| F[C@@H]1CCN(c2nccc(-c3cnn4ncccc34)n2)C1 | binding | 1 µM | 79 |
| CCCCN(CCCC)C(=O)CN1C[C@@H](c2cc(OC)c3c(c2)OCO3)[C@H](C(=O)O)[C@H]1CC(C)(C)CCC | cell-free assay, competition with immobilised ligand | 1 µM | 80.2 |
| C=CC(=O)N1CCC(C(=O)NCC(=O)N2CCN(c3nc(-c4cnc(N)nc4C(F)F)nc(N4CCOCC4)n3)CC2)CC1 | binding, competition with immobilised ligand | 1 µM | 100 |
| Cc1cnc(Nc2ccc(C(=O)N3CCC(N4CCCC4)CC3)cc2)nc1-c1cc2ccccc2s1 | binding, competition with immobilised ligand | 1 µM | 34 |
| C[C@@H]1CN(c2cc(-c3n[nH]c4ccc(OC5(C)CC5)cc34)ncn2)C[C@H](C)O1 | cell-free assay, competition with immobilised ligand | 0.1 µM | 72 |
| CC1CCCN1c1nccc(-c2cnn3ncccc23)n1 (stereo not shown) | binding | 1 µM | 68 |
| O=C(Nc1ccc(Oc2ccc(F)cc2)cc1)N1CCc2ncccc2[C@H]1c1ccc(F)cc1 | cell-free assay, competition with immobilised ligand | 1 µM | 92 |
| C[C@@H](c1ccc(-n2cnc3c(N)ncnc32)cc1)N1CCc2nn(C)c(Cc3ccccc3)c2C1=O | binding, competition with immobilised ligand | 0.1 µM | 80 |
| N[C@H]1CCN(c2nccc(-c3cnn4ncccc34)n2)C1 | binding | 1 µM | 74 |
| Nc1ncc2c(n1)-c1c([nH]c3ccc(C#CC4CC4)cc13)CCCC2 | binding, competition with immobilised ligand | 1 µM | 90 |
| CS(=O)(=O)c1cc(C2(NC(=O)c3cncc4c3cnn4-c3ccc(F)cc3)CC2)ccn1 | cell-free assay, competition with immobilised ligand | 1 µM | 100 |
| C[C@@H]1CCN(c2nccc(-c3cnn4ncccc34)n2)C1 | binding | 1 µM | 89 |
